Screening results as filed in PubChem.
Hits are enriched below; roughly 2.9% of the tested compounds scored in any of these assays.
SIAE inh: human SIAE inhibitors, primary screen, biochemical, fluorescence polarization, FP-Rh probe, 1536-well HTS; Sialate O-acetylesterase (Homo sapiens), Q9HAT2; SIAE FP-Rh probe binding; inhibition, % at 9.66 µM; 0.69% of 370,000 active;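 active means inhibition above a cutoff: mean of compounds within the control limits plus 3 SD of those, cut at about 17% in these data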;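 further: 0% = plate median of compound wells and 100% = probe without SIAE protein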
TCR-CD3 inh: inhibitors of human TCR-CD3 interaction, primary screen, biochemical, fluorescence, TAMRA-labeled TCR probe; T-cell receptor (TCR); inhibition, % at 9.4 µM; 0.37% of 360,000 active; in the data active means inhibition above about 19%;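 further: recombinant mutant TCR 2C K166C tagged with TAMRA read by polarization; 0% = receptor in buffer alone and 100% = receptor with positive control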
ABHD4 inh: ABHD4 inhibitors, primary screen, biochemical, fluorescence polarization, mouse; purified mABHD4, FP-Rh probe fluorescence polarization; 0.54% of 370,000 active; inhibition, % at 8.92 µM;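 active means inhibition exceeding the mean over every tested compound plus 3 SD, cut at about 30% in these data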;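 further: 0% = plate median of compound wells and 100% = S159A mutant with DMSO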
Target sequence (Q8VD66 whole entry, looked up): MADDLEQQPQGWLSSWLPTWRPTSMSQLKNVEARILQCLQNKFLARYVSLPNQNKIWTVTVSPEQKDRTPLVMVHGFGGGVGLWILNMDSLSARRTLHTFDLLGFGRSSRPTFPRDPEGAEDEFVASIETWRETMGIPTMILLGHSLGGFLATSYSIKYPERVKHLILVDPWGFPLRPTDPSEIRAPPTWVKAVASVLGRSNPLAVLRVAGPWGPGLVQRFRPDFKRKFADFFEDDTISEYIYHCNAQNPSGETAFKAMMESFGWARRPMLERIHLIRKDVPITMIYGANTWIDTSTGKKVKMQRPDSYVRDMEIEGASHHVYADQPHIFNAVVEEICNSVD
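Test system: mouse ABHD4 enzyme, wild type. Reagent: FP-Rh fluorescent activity-based probe, added after compound pre-incubation. Timing: pre-incubation 45 min, probe exposure 60 min, at 25 °C. Technique: FP readout, ex 525 nm / em 598 nm. Benchmarks: high control S159A mutant with DMSO, low control median of compound wells.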
PRMT1 FP inh: PRMT1 methyltransferase inhibitors, primary screen, biochemical, fluorescence polarization. inhibition, % at 2.79 µM. 1.3% of 370,000 active. recombinant PRMT1, activity-based probe fluorescence polarization;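 active means inhibition above about 21% made by adding two undisclosed values, limit read from the data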
HTRA1 inh: HTRA1 serine protease inhibitors, primary screen, biochemical, fluorescence polarization, HTS; inhibition, % at 5.96 µM; 0.5% of 340,000 active; Q92743; recombinant HTRA1, FP-rhodamine activity-based probe; in the data active means inhibition above about 36%;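 further: 0% = enzyme with DMSO and 100% = wells lacking enzyme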
PAD4 inh: human PAD4 inhibitors, primary screen, biochemical, fluorescence polarization, 1536-well format | Protein-arginine deiminase type-4 (Homo sapiens), Q9UM07 | recombinant PAD4, RCA probe fluorescence polarization | inhibition, % at 6.36 µM | 0.41% of 330,000 active;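 active means percent inhibition above a cutoff equal to the mean of all tested compounds plus 3 SD, cut at about 15% in these data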;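 further: 0% = PAD4 with RCA probe and DMSO and 100% = probe without PAD4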
PAD4 FP conf: human PAD4 inhibitors, confirmation, biochemical, fluorescence polarization | shares compounds with PAD4 inh | recombinant PAD4, RCA probe fluorescence polarization | inhibition, % at 6.36 µM | 28% of 1,200 active;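 active means mean inhibition across replicates above the hit cutoff set by the earlier primary screen, cut at about 15% in these data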;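 further: inhibitors block active-site labeling by the probe so polarization falls; 0% = PAD4 with probe and DMSO and 100% = probe without PAD4 enzyme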
* marks the source's active call; other numbers are inactive results; / = no result given; ! = not active in a repeat.

SMILES	SIAE inh	TCR-CD3 inh	ABHD4 inh	PRMT1 FP inh	HTRA1 inh	PAD4 inh	PAD4 FP conf
Clc1ccc(-n2nnnc2Sc2ncnc3sccc23)cc1	-6	9	-1	7	-11	21*	21*
O=C1CC(CC(=O)N/N=C/c2ccccc2[N+](=O)[O-])=NN1	-3	-3	13	7	7	14	/
Cc1cccc2c1N(C(=O)c1ccco1)C(C)(C)c1ssc(=S)c1-2	1	5	10	0	3	15*	15
COc1cc(OC)cc(C(C)c2ccc(-c3ccccc3)cc2)c1 (stereo not given)	9	/	-6	3	/	/	/
Clc1ccc(-c2cc(-c3nnc4sc(Cc5cccs5)nn34)[nH]n2)cc1	-14	/	-44	1	/	/	/
COC(=O)C[C@H]1CC[C@@H]2[C@@H](COc3ccc(NC(=O)Nc4ccccc4OC)cc3C(=O)N2C)O1	-5	/	9	4	/	/	/
Cc1ccc(-n2sc3ccccc3c2=O)cc1	10	2	5	76*	4	53*	30*
Cc1onc(-c2ccc(Cl)cc2)c1-c1ccn(S(=O)(=O)c2cccc(Cl)c2)n1	-6	/	-9	-5	/	/	/
COc1ccccc1C(=O)Nc1nc(-c2ccc(S(=O)(=O)N3CCOCC3)cc2)cs1	-30	2	-27	3	-50	40*	41*
Cc1cc(Br)c2nc(-c3ccc(F)cc3)c(Cc3cccc(Cl)c3)n2c1	-3	1	-13	0	/	/	/
O=C1c2[nH]nc(-c3ccccc3)c2C(c2cccc(C(F)(F)F)c2)N1c1ccccc1 (stereo not given)	-32	-1	-33	4	/	/	/
COC(=O)[C@]12C[C@H](CC(=O)N3CCCCC3)C(=O)N(CCC3=CCCCC3)C1=C[C@H](C1CCCC1)O[C@@H]2C	-2	/	-15	6	/	/	/
CNC1=C(N(C(C)=O)c2ccc(Br)cc2)C(=O)c2ccccc2C1=O	7	2	3	-2	15	47*	16*
O=C(N/N=C\c1cn(-c2ccccc2)nc1-c1ccccc1)c1ccc(Br)o1	-75	1	-22	0	11	-1	/
CCOC(=O)CNC(=O)c1sc(NC(=O)c2cccc(F)c2)nc1C	6	-2	3	0	-2	25*	2
COc1ccc(C(=O)CSc2cc(C)nc3nc(C)nn23)cc1OC	3	2	-2	2	0	28*	26*
CC1CCC2(CC1)CCN(CCCOC(=O)Nc1cccc(C(F)(F)F)c1)C2=O (stereo not given)	-3	/	6	3	/	/	/
CC(C)C[C@H](NC(=O)C1CC1)C(=O)N1CCC[C@H]1C(=O)NCc1ccccc1	-2	2	-3	-3	/	/	/
C/C(=N\Nc1nc2ccccc2[nH]1)c1ccc2c(c1)OCO2	10	6	24	-3	19	-3	/
COc1ccc(CCn2c(C)cc(C(=O)CSc3nc(N)cc(=O)[nH]3)c2C)cc1	-8	1	-5	1	-23	30*	9
CCO/C(=C/c1sc2ccc(OC)cc2[n+]1CCCS(=O)(=O)[O-])CC	0	5	7	77*	9	19*	5
CCOc1cc(/C=C2/C(=O)N(c3ccccc3)N=C2C)ccc1OC(=O)c1ccco1	5	0	-8	5	4	47*	-8
COc1ccc(NS(=O)(=O)c2cccs2)cc1S(=O)(=O)N1CCOCC1	-3	14	-2	-3	1	1	/
COC(=O)c1sc(-c2ccccc2)cc1NC(=O)C1CC1	0	9	-10	0	-24	-2	/
CCCC1CCC2(CCCN2CCOC(=S)NCc2cccc(C)c2)CC1 (stereo not given)	0	/	7	1	/	/	/
SMILES	SIAE inh	TCR-CD3 inh	ABHD4 inh	PRMT1 FP inh	HTRA1 inh	PAD4 inh	PAD4 FP conf
CC1=NN(c2ccc(C)cc2C)C(=O)C1C(c1cccc(O)c1)C1C(=O)N(c2ccc(C)cc2C)N=C1C (stereo not given)	4	6	7	4	4	40*	-1
CCOc1ccc2[nH]c(SCC(=O)OC)c([N+](=O)[O-])c2c1	-3	2	3	13	2	35*	38*
Cc1cc(C(=O)O)c2ccccc2n1	1	6	2	6	-6	-1	/
C[C@H]1[C@@H](NC(=O)c2cccc(N(C)C)c2)CC[C@@]23CCCN2C(=O)CCC[C@@H]13	-6	/	-2	0	/	/	/
c1ccc(CN=C2NN=C(c3cc4ccccc4o3)CS2)cc1	7	-2	7	-2	-15	-6	/
COc1cccc(C2(C)NC(=O)N(CC(=O)Nc3ccc(N4CCOCC4)cc3)C2=O)c1 (stereo not given)	1	0	2	-2	6	-1	/
Cc1cccc(C(=O)Nc2nc3ncccn3c2-c2ccc(F)c(F)c2)c1	0	/	-3	1	/	/	/
CC(/C=N/n1c(-c2ccc(C)cc2)n[nH]c1=S)=C\c1ccco1	10	0	0	18	-7	0	/
COC(=O)C(F)(Sc1c(C)n(C)n(-c2ccccc2)c1=O)C(F)(F)F (stereo not given)	1	-4	7	6	4	48*	34*
COC(=O)c1ccc(S(=O)(=O)N2CCC(NC(=O)Cc3ccccc3)CC2)cc1	-2	/	5	-4	/	/	/
CN(CCO)c1cccc2c1S(=O)(=O)N(Cc1cn(Cc3cccc(F)c3)nn1)Cc1ccccc1O2	3	/	0	-4	/	/	/
O=C(Cc1cc(=O)[nH][nH]1)N/N=C/c1c(Cl)cccc1Cl	0	1	15	0	5	20*!	-5
COc1ccc(N=C2NC(=O)S/C2=C\c2ccc(N(C)C)cc2)cc1	12	6	9	0	5	36*	47*
O=C(Nc1ccccc1)C(=O)Nc1cccnc1	5	7	-2	0	4	18*	5
CC1COC(c2cccn2Cc2ccccc2Cl)=N1 (stereo not given)	-4	2	4	1	-1	45*	0
OCCNC(=S)Nc1ccc2nsnc2c1	8	-4	1	1	10	28*	6
CCCn1c(CN2CCN(C(=O)OCC)CC2)nc2cc(NC(=O)CC)ccc21	2	3	-4	0	2	15*	2
COC(=O)[C@]12C[C@H](CC(=O)N3CCN(C(=O)c4ccco4)CC3)C(=O)N(Cc3ccccc3)C1=C[C@H](C1CCCC1)O[C@@H]2C	0	4	-5	-2	/	/	/
CC(C)c1[nH]nc2c1C(c1cccc(C(F)(F)F)c1)N(c1ccccc1)C2=O (stereo not given)	-1	-4	-28	4	/	/	/
